Assay [1] has as its target T1, P2X purinoceptor 3 (Mus musculus, UniProt Q3UR32).
T1 sequence (Q3UR32 whole entry): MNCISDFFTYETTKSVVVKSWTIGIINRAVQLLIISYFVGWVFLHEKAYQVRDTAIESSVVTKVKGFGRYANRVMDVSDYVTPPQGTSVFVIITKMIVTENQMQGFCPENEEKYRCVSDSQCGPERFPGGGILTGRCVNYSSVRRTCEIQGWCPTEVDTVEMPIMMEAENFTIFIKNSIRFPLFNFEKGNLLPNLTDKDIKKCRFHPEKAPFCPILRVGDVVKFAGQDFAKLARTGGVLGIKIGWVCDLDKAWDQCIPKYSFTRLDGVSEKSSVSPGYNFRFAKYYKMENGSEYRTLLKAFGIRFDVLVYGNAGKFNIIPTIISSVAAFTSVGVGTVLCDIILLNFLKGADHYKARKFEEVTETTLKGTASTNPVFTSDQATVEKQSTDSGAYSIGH
The assay can be described thus: Antagonist activity at P2X3R in mouse TG sensory neurons assessed as inhibition of P2X3R agonist alpha,beta-meATP-induced current at -65 mV holding potential by whole cell voltage clamp method. In short, it runs like this:
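Mouse trigeminal sensory neurons were recorded by whole-cell patch clamp. Test compound (0.001–10 μM) was applied before 10 μM α,β-meATP, and inhibition of the agonist-evoked P2X3 current was measured. IC50 was taken from concentration–inhibition curves. N = 5–6 cells.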

Assay [2] deals with T2, P2X purinoceptor 1 (Homo sapiens, UniProt P51575).
T2 sequence (P51575 whole entry): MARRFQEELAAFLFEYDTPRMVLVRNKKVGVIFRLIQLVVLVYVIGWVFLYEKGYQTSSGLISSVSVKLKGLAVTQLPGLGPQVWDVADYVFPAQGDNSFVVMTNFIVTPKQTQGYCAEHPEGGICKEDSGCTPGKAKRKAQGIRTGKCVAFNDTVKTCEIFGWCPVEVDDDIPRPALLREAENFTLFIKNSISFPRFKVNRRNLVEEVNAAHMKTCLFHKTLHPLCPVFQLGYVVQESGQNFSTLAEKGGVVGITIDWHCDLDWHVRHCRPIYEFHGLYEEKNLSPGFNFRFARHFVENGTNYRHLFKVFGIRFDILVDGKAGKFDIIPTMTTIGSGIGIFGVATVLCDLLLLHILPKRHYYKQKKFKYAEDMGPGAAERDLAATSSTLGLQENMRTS
The assay is described as follows: Antagonist activity at human P2X1R transfected in human 1321N1 cells assessed as inhibition of ATP-induced calcium influx. Type of assay: cell-based. In short, it runs like this: (§1)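 1321N1 astrocytoma cells stably expressing human P2X1, P2X2, P2X3 or P2X4 receptor. Calcium influx was induced by ATP at the EC80 for each subtype. Results are given as IC50 (μM) or % inhibition at the indicated concentration.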

Assay [3] concerns the target T3, P2X purinoceptor 7 (Homo sapiens) (UniProt Q99572).
T3 sequence (whole entry): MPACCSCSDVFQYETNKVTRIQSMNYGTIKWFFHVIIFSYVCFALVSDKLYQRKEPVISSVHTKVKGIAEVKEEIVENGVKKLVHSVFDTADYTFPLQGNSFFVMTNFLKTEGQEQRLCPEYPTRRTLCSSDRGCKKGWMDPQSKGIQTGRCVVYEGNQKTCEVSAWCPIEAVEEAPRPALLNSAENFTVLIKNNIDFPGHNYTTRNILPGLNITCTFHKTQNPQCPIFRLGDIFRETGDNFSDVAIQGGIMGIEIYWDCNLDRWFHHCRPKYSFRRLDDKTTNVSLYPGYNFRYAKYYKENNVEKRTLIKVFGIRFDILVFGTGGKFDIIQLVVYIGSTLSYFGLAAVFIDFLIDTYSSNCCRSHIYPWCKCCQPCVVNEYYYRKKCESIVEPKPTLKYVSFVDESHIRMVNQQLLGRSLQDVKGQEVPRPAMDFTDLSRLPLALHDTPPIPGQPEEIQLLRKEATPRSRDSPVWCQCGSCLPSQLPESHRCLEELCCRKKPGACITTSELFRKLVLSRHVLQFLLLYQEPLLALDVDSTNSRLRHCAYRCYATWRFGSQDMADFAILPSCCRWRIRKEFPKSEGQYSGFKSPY
The assay is described as follows: Antagonist activity at human P2X7R transfected in human 1321N1 cells assessed as inhibition of Bz-ATP-induced calcium influx relative to control. Type of assay: cell-based. To be noted: concentration not given here.

Assay [4] deals with T4, P2X purinoceptor 4 (Homo sapiens, UniProt Q99571).
T4 sequence (Q99571 whole entry): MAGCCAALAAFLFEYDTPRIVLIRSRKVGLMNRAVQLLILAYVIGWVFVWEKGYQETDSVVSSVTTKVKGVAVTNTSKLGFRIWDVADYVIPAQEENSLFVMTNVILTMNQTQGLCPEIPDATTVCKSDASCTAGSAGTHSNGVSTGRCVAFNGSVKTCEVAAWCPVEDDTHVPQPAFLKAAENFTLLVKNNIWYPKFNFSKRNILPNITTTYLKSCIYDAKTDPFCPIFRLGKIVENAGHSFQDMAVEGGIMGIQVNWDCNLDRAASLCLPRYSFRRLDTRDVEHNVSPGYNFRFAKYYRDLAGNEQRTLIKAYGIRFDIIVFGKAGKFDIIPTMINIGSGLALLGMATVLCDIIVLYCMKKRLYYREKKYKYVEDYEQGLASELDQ
The assay is described as follows: Antagonist activity at human P2X4R transfected in human 1321N1 cells assessed as inhibition of ATP-induced calcium influx. Type of assay: cell-based. The method in brief: as §1

Assay [5] deals with T5, P2X purinoceptor 2 (Homo sapiens, UniProt Q9UBL9).
T5 sequence (Q9UBL9 whole entry): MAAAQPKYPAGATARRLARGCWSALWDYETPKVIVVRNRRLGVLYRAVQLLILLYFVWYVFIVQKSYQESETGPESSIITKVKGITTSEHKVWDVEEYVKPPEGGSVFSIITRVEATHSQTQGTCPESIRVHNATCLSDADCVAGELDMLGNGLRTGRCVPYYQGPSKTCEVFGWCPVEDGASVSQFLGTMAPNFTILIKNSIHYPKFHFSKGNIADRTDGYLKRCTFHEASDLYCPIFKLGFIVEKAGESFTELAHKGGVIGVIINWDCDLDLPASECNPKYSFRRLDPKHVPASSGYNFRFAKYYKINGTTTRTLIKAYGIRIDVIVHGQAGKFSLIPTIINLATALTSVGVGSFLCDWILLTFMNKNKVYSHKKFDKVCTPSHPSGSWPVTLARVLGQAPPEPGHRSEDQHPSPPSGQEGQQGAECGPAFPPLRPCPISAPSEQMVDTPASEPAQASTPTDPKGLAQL
The assay is described as follows: Antagonist activity at human P2X2R transfected in human 1321N1 cells assessed as inhibition of ATP-induced calcium influx. Type of assay: cell-based. The method in brief: as §1

Assay [6] deals with T6, P2X purinoceptor 3 (Homo sapiens, UniProt P56373).
T6 sequence (P56373 whole entry): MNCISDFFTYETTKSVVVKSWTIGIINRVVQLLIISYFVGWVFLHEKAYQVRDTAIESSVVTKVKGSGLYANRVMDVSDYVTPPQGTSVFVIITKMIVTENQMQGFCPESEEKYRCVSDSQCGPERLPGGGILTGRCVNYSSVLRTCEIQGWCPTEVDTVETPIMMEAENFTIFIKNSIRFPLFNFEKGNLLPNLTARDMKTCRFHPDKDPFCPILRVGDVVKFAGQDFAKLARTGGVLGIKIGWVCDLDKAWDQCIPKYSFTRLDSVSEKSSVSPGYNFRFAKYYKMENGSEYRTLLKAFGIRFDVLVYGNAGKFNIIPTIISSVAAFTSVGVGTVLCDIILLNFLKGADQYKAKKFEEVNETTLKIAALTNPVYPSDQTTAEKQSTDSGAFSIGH
The assay can be described thus: Antagonist activity at human P2X3R transfected in human 1321N1 cells assessed as inhibition of ATP-induced calcium influx. Type of assay: cell-based. In short, it runs like this:
as §1

For assay [7], the target named is T7, P2X purinoceptor 2 (Homo sapiens) (UniProt Q9UBL9).
T7 sequence (whole entry): T5 sequence (Q9UBL9 whole entry)
The assay is described as follows: Antagonist activity at human P2X2R transfected in human 1321N1 cells assessed as inhibition of ATP-induced calcium influx relative to control. Type of assay: cell-based. To be noted: concentration not given here. In short, it runs like this: as §1

The target of assay [8] is T8, P2X purinoceptor 7 (Homo sapiens, UniProt Q99572).
T8 sequence (Q99572 whole entry): T3 sequence (whole entry)
The assay can be described thus: Antagonist activity at human P2X7R transfected in human 1321N1 cells assessed as inhibition of Bz-ATP-induced calcium influx. Type of assay: cell-based.

Assay [9] addresses T9, P2X purinoceptor 1 (Homo sapiens) (UniProt P51575).
T9 sequence (whole entry): T2 sequence (P51575 whole entry)
The assay can be described thus: Antagonist activity at human P2X1R transfected in human 1321N1 cells assessed as inhibition of ATP-induced calcium influx relative to control. To be noted: concentration not given here. Type of assay: cell-based. The method in brief:
as §1

The target in assay [10] is T10, P2X purinoceptor 4 (Homo sapiens) (UniProt Q99571).
T10 sequence (whole entry): T4 sequence (Q99571 whole entry)
The assay can be described thus: Antagonist activity at human P2X4R transfected in human 1321N1 cells assessed as inhibition of ATP-induced calcium influx relative to control. Type of assay: cell-based. To be noted: concentration not given here. In short, it runs like this:
as §1

The target of assay [11] is T11, P2X purinoceptor 3 (Homo sapiens) (UniProt P56373).
T11 sequence (whole entry): T6 sequence (P56373 whole entry)
The assay is described as follows: Antagonist activity at human P2X3R transfected in human 1321N1 cells assessed as inhibition of ATP-induced calcium influx relative to control. Type of assay: cell-based. Conditions: concentration not given here. The method in brief:
as §1

The species entered for assay [12] is Homo sapiens. The assay is described as follows: Selectivity ratio of IC50 for human P2X7R transfected in human […] 1321N1 cells to IC50 for human transfected in human 1321N1 cells. Type of assay: cell-based.
The species entered for assay [13] is Homo sapiens. The assay can be described thus: Selectivity ratio of IC50 for human P2X4R transfected in human […] 1321N1 cells to IC50 for human transfected in human 1321N1 cells. Type of assay: cell-based.
Assay [14] is filed under the species Homo sapiens. The assay can be described thus: Selectivity ratio of IC50 for human P2X1R transfected in human […] 1321N1 cells to IC50 for human transfected in human 1321N1 cells. Type of assay: cell-based.

In general, pIC50 refers to the negative decadic logarithm of the IC50, by convention in mol/L. Usually inhibition stands for the drop in the measured response relative to a control, in per cent.

pIC50: −log10 of the molar value.

As to `Nc1ncnc2c1ncn2[C@@H]1O[C@H](COP(=O)(O)OP(=O)(O)OP(=O)(O)O)[C@H]2O[C@H](c3ccccc3)O[C@H]21`, the pIC50 in assay [1] is 6.68; in assay [2] it was < 4.00; in assay [4], 4.91; in [5] it was < 4.00; in assay [6], 5.23; in assay [8], < 4.00. Also, the inhibition in assay [3] came out at 21%; in [7], 16%; in assay [9], 27%.
For `CC1(C)O[C@@H]2[C@H](O1)[C@@H](COC(=O)c1cc(C(=O)O)c(C(=O)O)cc1C(=O)O)O[C@H]2n1cnc2c(N)ncnc21`, the inhibition in assay [10] amounted to 35%; in assay [11], 56%; in assay [7], 30%; in [9] it was 13%. In addition, the pIC50 in [2] was < 5.00; in [4], < 4.52; in assay [5], < 5.00; in assay [6], ≤ 4.00; in [8], < 4.52.
Take `CC1(C)O[C@@H]2[C@H](O1)[C@@H](C(=O)N[C@@H](CCC(=O)O)C(=O)O)O[C@H]2n1cnc2c(N)ncnc21`: the inhibition was -6% in [10]; -9% in assay [3]; 15% in assay [11]; 6% in assay [7]; 21% in assay [9]. Besides, the pIC50 in assay [2] was < 4.00; in [4], < 4.00; in [5], < 4.00; in [6] it was < 4.00; in assay [8] it was < 4.52.
On to `Nc1ncnc2c1ncn2[C@@H]1O[C@H](COP(=O)(O)OP(=O)(O)OP(=O)(O)O)[C@H]2O[C@@H](c3ccccc3)O[C@H]21`, for which the pIC50 was 7.09 in assay [1]; ≤ 5.00 in assay [2]; 4.96 in assay [4]; < 4.00 in [5]; 6.21 in assay [6]; 5.07 in assay [8]. The Ratio IC50 in [12] was found to be 18; in assay [13], 14. Also, the inhibition is 18% in assay [7] and 44% in [9].
`Nc1ncnc2c1ncn2[C@@H]1O[C@H](COP(=O)(O)OP(=O)(O)OP(=O)(O)O)[C@H]2OC3(CCCCC3)O[C@H]21`: the pIC50 in assay [1] is 7.08; in [2] it was 5.09; in [4], 4.53; in assay [5] it was < 4.00; in [6], 6.05; in [8], < 4.00. The inhibition in [3] came to 30%; in assay [7] it was 20%. For the same compound, the Ratio IC50 in assay [14] worked out at 10.
